Values after ≈ are worked out from the molar mass of the structure shown.
Columns and labels:
HeLa [1] = assay: Minimum cytotoxic concentration required to cause a microscopically detectable alteration of normal cell morphology and show antiviral activity in HeLa cells; assay type: functional; conditions: Homo sapiens
Outline: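 HeLa cell cultures exposed to compound for the same duration as the antiviral assay, then examined microscopically. The minimum cytotoxic concentration is the lowest level causing detectable alteration of normal cell morphology. Values are in μg/mL.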

Nucleic Acid [2] = assay: Ratio of association constant of poly (dA-dT) and poly (dG-dC); assay type: nucleic-acid assay
Outline: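 Kapp for poly(dA-dT) and for poly(dG-dC) is each determined by ethidium bromide competition in 0.01 M cacodylate, pH 7.0, 25 °C, with 1.26 μM ethidium and 1 μM polynucleotide. IC50 comes from a fitted competition sigmoid and is converted to Kapp assuming a four-base-pair binding size. The ratio is taken between the two polynucleotides.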

[3] = Dose required to inhibit Human T-Lymphoblast (Molt/4F) cell proliferation by 50%; assay type: functional; conditions: read-out: CD50 (the source's name)
Human alphaherpesvirus 2 = assay: Minimum inhibitory concentration required to reduce herpes simplex virus-2(G) induced cytopathogenicity by 50% in primary rabbit kidney cells (PRK); assay type: functional
Outline: (§1)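 Cell cultures (PRK, HeLa or Vero B) are infected at 100 × CCID50. Cytopathogenicity is recorded once it reaches completion in the untreated virus-infected controls. The minimum inhibitory concentration is given in μg/mL.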

Vero [4] = assay: Minimum inhibitory concentration required to reduce parainfluenza virus-3 induced cytopathogenicity by 50% in african green monkey (VeroB) cells; assay type: functional, Human respirovirus 3; conditions: Chlorocebus sabaeus; outline: as §1
HeLa [5] = assay: Minimum inhibitory concentration required to reduce Coxsackie virus B4 induced cytopathogenicity by 50% in HeLa cells; assay type: functional; conditions: Homo sapiens; outline: as §1
[6] = system: Mammalian orthoreovirus 1; assay: Minimum inhibitory concentration required to reduce reovirus-1 induced cytopathogenicity by 50% in african green monkey (VeroB)cells; assay type: functional; outline: as §1
Human alphaherpesvirus 1 = assay: Minimum inhibitory concentration required to reduce herpes simplex virus-1 (KOS) induced cytopathogenicity by 50% in primary rabbit kidney cells(PRK); assay type: functional; outline: as §1
Semliki Forest virus = assay: Minimum inhibitory concentration required to reduce semliki forest virus induced cytopathogenicity by 50% in african green monkey (VeroB) cells; assay type: functional; outline: as §1
Oryctolagus cuniculus = species on record: Oryctolagus cuniculus; assay: Minimum cytotoxic concentration required to cause a microscopically detectable alteration of normal cell morphology and show antiviral activity in primary rabbit kidney (PRK) cells; assay type: functional
FM3A = assay: In vitro inhibition of FM3A (murine mammary carcinoma) cell proliferation.; assay type: functional; conditions: Mus musculus, read-out: CD50 (the source's name)
Nucleic Acid [7] = assay: Association constant against the polynucleotide poly (dA-dT).; assay type: nucleic-acid assay
Outline: (§2)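 Competition with ethidium bromide binding at 25 °C in 0.01 M cacodylate buffer, pH 7.0, with 1.26 μM ethidium bromide and 1 μM polynucleotide. Bound ethidium is estimated from its fluorescence increase (V = 34 for poly(dA-dT), 25 for poly(dG-dC)). IC50 for 50% ethidium displacement comes from a fitted competition sigmoid. Kapp is calculated from IC50 assuming a binding size of four base pairs.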

Vero [8] = assay: Minimum inhibitory concentration required to reduce Coxsackie virus B4 induced cytopathogenicity by 50% in african green monkey (VeroB) cells; assay type: functional, Coxsackievirus B4; conditions: Chlorocebus sabaeus; outline: as §1
Nucleic Acid [9] = assay: Association constant against polynucleotide poly (dG-dC); assay type: nucleic-acid assay; outline: as §2
[10] = system: Vesicular stomatitis virus; assay: Minimum inhibitory concentration required to reduce vesicular stomatitis virus induced cytopathogenicity by 50% in primary rabbit kidney cells (PRK); assay type: functional
Vero [11] = assay: Minimum cytotoxic concentration required to cause a microscopically detectable alteration of normal cell morphology and show antiviral activity in african green monkey (Vero B) cells; assay type: functional; conditions: Chlorocebus sabaeus
Raji = assay: Dose required to inhibit Human B-Lymphoblast (Raji) cell proliferation by 50%; assay type: functional; conditions: read-out: CD50 (the source's name)
L1210 = assay: Dose required to inhibit Murine leukemia (L1210) cell proliferation by 50%; assay type: functional; conditions: Mus musculus, read-out: CD50 (the source's name)
Sindbis virus = assay: Minimum inhibitory concentration required to reduce Sindbis virus induced cytopathogenicity by 50% in african green monkey (VeroB) cells; assay type: functional; outline: as §1

SMILES	MCC (HeLa [1]) [µg/mL]	Ratio (Nucleic Acid [2])	CC50 [3] [µg/mL]	MIC (Human alphaherpesvirus 2) [µg/mL]	MIC (Vero [4]) [µg/mL]	MIC (HeLa [5]) [µg/mL]	MIC [6] [µg/mL]	MIC (Human alphaherpesvirus 1) [µg/mL]	MIC (Semliki Forest virus) [µg/mL]	MCC (Oryctolagus cuniculus) [µg/mL]	CC50 (FM3A) [µg/mL]	K app (Nucleic Acid [7]) [M⁻¹]	MIC (Vero [8]) [µg/mL]	K app (Nucleic Acid [9]) [M⁻¹]	MIC [10] [µg/mL]	MCC (Vero [11]) [µg/mL]	CC50 (Raji) [µg/mL]	CC50 (L1210) [µg/mL]	MIC (Sindbis virus) [µg/mL]
CC(NC(=O)c1cc(NC(=O)c2cc(NC(=O)CNC(=N)N)cn2C)cn1C)C(=O)NC(C)C(=O)OC(C)(C)C (stereo not drawn)	> 400	6.29	> 100	> 200	> 400	> 400	> 200	> 200	> 400	>200	> 100	4400	> 400	700	> 200	> 400	54.7 (≈ 97.7 µM)	> 100	> 400
COC(=O)c1ccc([N+](=O)[O-])n1C	400	–	66 (≈ 358 µM)	> 400	> 100	> 400	> 200	> 400	> 400	>400	84.7 (≈ 460 µM)	–	> 200	–	> 400	400	62.4 (≈ 339 µM)	28 (≈ 152 µM)	> 400
CC(NC(=O)C(C)NC(=O)c1cc(NC(=O)c2cc(NC(=O)CNC(=N)N)cn2C)cn1C)C(=O)O (stereo not drawn)	> 400	1	> 100	> 400	> 400	> 400	> 200	> 400	> 400	>400	> 100	1200	> 400	1200	> 400	> 400	> 100	> 100	> 400
Cn1cc(NC(=O)c2cc([N+](=O)[O-])cn2C)cc1C(=O)NCCCNCCCCN	> 400	5.37	> 100	> 200	> 200	> 400	> 200	> 200	> 400	>200	–	440000	> 200	82000	> 100	> 400	> 100	> 100	> 400
Cn1c(C(=O)NCCC(=N)N)ccc1[N+](=O)[O-]	> 400	–	> 50	> 100	100 (≈ 418 µM)	> 400	> 100	> 200	> 200	>400	–	< 100	> 100	< 100	> 400	> 400	> 50	> 50	> 200
Cn1cc(NC(=O)c2cc([N+](=O)[O-])cn2C)cc1C(=O)O	> 400	–	> 100	> 400	> 200	> 400	> 400	> 400	> 400	>400	> 100	–	150 (≈ 513 µM)	–	> 400	> 400	> 100	> 100	> 400
C[C@H](NC(=O)c1cc(NC(=O)c2cc(NC(=O)CNC(=N)N)cn2C)cn1C)C(=O)N[C@@H](C)C(=O)N[C@@H](C)C(=O)OC(C)(C)C	> 400	6.06	> 100	> 100	> 400	> 400	> 200	> 100	> 400	400	> 100	20000	> 200	3300	> 200	> 400	> 100	> 100	> 400
CC(NC(=O)c1cc(NC(=O)c2cc(NC(=O)CNC(=N)N)cn2C)cn1C)C(=O)OC(C)(C)C (stereo not drawn)	> 400	0.87	> 100	> 400	> 400	> 400	> 400	> 400	> 400	>400	> 100	8700	> 400	10000	> 400	> 400	> 100	> 100	> 400

From ChEMBL document CHEMBL1124462, “Synthesis, DNA binding, and biological evaluation of synthetic precursors and novel analogues of netropsin” (J Med Chem, 1989)
